Hck Nef HTS = human Hck-Nef kinase inhibition; AID 463187; P08631; actives 0.68% (n = 220,000); inhibition, % at 20 µM; Recombinant Hck-YEEI plus Nef, Z-Lyte FRET kinase assay;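 active = Hck-Nef kinase inhibition above about 50%, limit read from the data; inactive = inhibition below that limit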;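 also: 0% = DMSO with Hck plus Nef and 100% = Hck alone without Nef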
Biofilm kill mix = mixtures killing C. albicans biofilm; actives 0.02% (n = 120,000); C. albicans biofilm persisters + clotrimazole, fluorescence viability; primary screen in compound mixtures of four per well; AID 1242; inhibition, % at 7.6 µM;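 active = inhibition above 30.3% in the primary screen of four-compound pools, then above 30% when the compound was retested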;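 also: compounds exposed to preformed 24 h biofilms for 48 h; 0% = untreated biofilm control and 100% = clotrimazole plus chlorhexidine kill blank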
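Test system: C. albicans CAF4-2 wild-type biofilms; buffer or medium: RPMI/MOPS medium, pH 7.0; schedule: 24 h biofilm formation, then 48 h compound exposure, 37 °C; detection: Alamar Blue fluorescence; measure: percent inhibition of biofilm viability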
Mcl1-Noxa inh = Mcl-1/Noxa interaction inhibition; inhibition, % at 21.7 µM; actives 1.5% (n = 220,000); TR-FRET Mcl-1/Noxa peptide binding, 2 h; Q07820; AID 1022;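 active = compounds that cut the protein-peptide binding signal by more than 50% relative to plate controls in a single-dose test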;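 also: His-tagged Mcl-1 with rhodamine Noxa BH3 peptide and terbium anti-His antibody; 0% = Mcl-1 plus Noxa peptide wells and 100% = peptide-only wells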
Target sequence (Q07820 whole entry, looked up): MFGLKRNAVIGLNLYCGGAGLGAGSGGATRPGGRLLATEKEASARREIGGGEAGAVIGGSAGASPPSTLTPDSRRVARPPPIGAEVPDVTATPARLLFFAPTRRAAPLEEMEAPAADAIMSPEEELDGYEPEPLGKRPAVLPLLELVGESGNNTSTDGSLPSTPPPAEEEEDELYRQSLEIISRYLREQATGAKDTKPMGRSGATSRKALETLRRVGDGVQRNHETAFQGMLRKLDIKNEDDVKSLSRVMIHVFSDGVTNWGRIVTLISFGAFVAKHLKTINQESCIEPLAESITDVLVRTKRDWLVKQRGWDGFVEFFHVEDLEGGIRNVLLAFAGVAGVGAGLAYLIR
Mcl1 Bid PPI = disrupts binding of human Mcl-1 to Bid peptide; TR-FRET Mcl-1/Bid-Dy647 peptide binding, 1536-well; inhibition, % at 21.7 µM; actives 0.97% (n = 220,000); AID 1021;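 active = compounds that cut the binding signal by more than half at the single screening dose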;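 also: His-tagged Mcl-1 with europium anti-His antibody binding Bid BH3 peptide; 0% = Mcl-1 plus peptide wells and 100% = peptide-only wells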
14-3-3 Bad inh = disrupts binding of bovine 14-3-3 zeta to phospho-Bad peptide; inhibition, % at 21.7 µM; TR-FRET 14-3-3zeta/Dy647-pBad peptide displacement, 1 h; P63103; actives 0.71% (n = 220,000);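 active = inhibition above about 70%, limit read from the data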;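 also: 0% = full 14-3-3 plus peptide FRET controls and 100% = background without 14-3-3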
Target sequence (P63103 whole entry, looked up): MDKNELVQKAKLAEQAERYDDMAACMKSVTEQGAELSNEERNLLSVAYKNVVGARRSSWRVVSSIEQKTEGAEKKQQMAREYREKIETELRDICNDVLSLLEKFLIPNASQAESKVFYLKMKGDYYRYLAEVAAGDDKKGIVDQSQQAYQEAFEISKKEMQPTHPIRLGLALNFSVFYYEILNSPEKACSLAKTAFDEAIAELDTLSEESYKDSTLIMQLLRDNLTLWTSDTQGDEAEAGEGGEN
Bim-Mcl-1 = inhibitors of Bim-Mcl-1 interaction, human. Q07820. Bead-based flow cytometry, Bim peptide-Mcl-1 binding. inhibition, % at 10 µM. actives 0.1% (n = 190,000); in the data active = inhibition above about 40%;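 also: 0% = no compound tracer wells and 100% = peptide blocker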
Starred values were filed as active, the others as inactive; / = no result given; [ ] = another dose, or the depositor's remark. In the library only some 3.2% were active in any assay of this set; here they are far more common.

SMILES | Hck Nef HTS | Biofilm kill mix | Mcl1-Noxa inh | Mcl1 Bid PPI | 14-3-3 Bad inh | Bim-Mcl-1
Cc1ccc(C(=O)Cn2nnc(-c3cccs3)n2)cc1 | 30 | 13 | -25 | -21 | -3 | /
COc1ccc(/C=C/C(=O)c2ccc(NC3=NCCCS3)cc2)cc1OC | 17 | 16 | 51* | -19 | -16 | 5
O=C(COc1ccccc1F)NCc1ccc(-n2cccc2)cc1 | 24 | -1 | -4 | -20 | -12 | 0
CC(=O)c1sc(N/N=C\c2cccc(Br)c2)nc1C | 6 | 16 | 51* | -39 | -9 | -5
CCCCCCCCCCCCCCCC[n+]1cccc2ccccc21 | 107* | 4 | 89* | 91* | 97*[fluorescence artefact?] | 0
CCC1CSC(Nc2ccc(C(=O)/C=C/c3ccc(OC)c(OC)c3)cc2)=N1 (stereo not drawn) | 5 | 7 | 68* | -28 | 14 | 0
C/C(CC(=O)Nc1cccnc1)=N\NC(=O)C(C)Oc1ccc(Cl)cc1Cl (stereo not drawn) | 12 | 4 | -3 | -13 | 2 | /
Cn1c(=O)c2c(nc(NCc3cccnc3)n2Cc2ccc(Cl)cc2)n(C)c1=O | -20 | / | 10 | -19 | -9 | 0
Cc1cc(C)c(-n2nnnc2SCC(=O)c2cccs2)c(C)c1 | 1 | 26 | 22 | -1 | -2 | /
Nc1cc(Oc2cccnc2)cc([N+](=O)[O-])c1 | -4 | 10 | 4 | -15 | 89* | -37
CC1(C)CC(=O)C(C=NCCN2CCN(CCc3ccccc3)CC2)=C(O)C1 | 8 | / | 14 | -8 | -5 | 51*
CCOC(=O)c1c(NC(N)=O)sc(C)c1C | 0 | / | -4 | -67 | -12 | -1
CCC(C)(C)c1nnc(NC(=O)c2cccc([N+](=O)[O-])c2)s1 | -1 | 7 | 5 | 8 | 6 | -2
COc1ccccc1C1C([N+](=O)[O-])=CC([N+](=O)[O-])=CN1C (stereo not drawn) | -2 | 1 | 11 | -45 | -7 | -2
CCCN(CCC)Cc1cc(=O)oc2cc3c(cc12)CCC3 | 4 | 16 | 16 | -4 | -5 | /
Cc1oc2cc3oc(=O)c4c(c3cc2c1C)CCC4 | 1 | / | -13 | -14 | 4 | -2
CCOC(=O)C1CCCN(C(c2ccccn2)c2c(C)[nH]c3ccccc23)C1 (stereo not drawn) | 5 | 1 | 34 | 24 | 4 | -1
CCCOc1c(Br)cc(C2C3=C(CCCC3=O)N(CC)C3=C2C(=O)CCC3)cc1OC | 47 | 12 | 33 | 0 | 13 | -3
COc1ccc(OC)c(N(CC(=O)NCc2cccnc2)S(C)(=O)=O)c1 | 6 | / | 19 | -2 | -6 | 2
Cc1ccc(NC(=O)Nc2nnc(Cc3ccc([N+](=O)[O-])cc3)s2)cc1 | 6 | 13 | -8 | 51* | 7 | -5
CC1CCCC(NC(=O)C2CCC(CNc3c(N4CCCC4)c(=O)c3=O)CC2)C1C (stereo not drawn) | 26 | 20 | -5 | -39 | -4 | /
COc1ccc(OC)c(C2C(C#N)=C(N)Oc3cc(N)ccc32)c1 (stereo not drawn) | -6 | / | 7 | -29 | -14 | 0
COc1cc(CNc2ncnc3c2[nH]c2ccc(C)cc23)cc(OC)c1 | 19 | 5 | 32 | -3 | 5 | /
CS(=O)(=O)c1nsc2nc(=O)c(/C=C3\C=Nc4ccccc43)c(N)n12 | 26 | 16 | 38 | 10 | 9 | 0
S=c1nc(-c2csc3c2CCCC3)[nH][nH]1 | 0 | 18 | -22 | 1 | -19 | -2
SMILES | Hck Nef HTS | Biofilm kill mix | Mcl1-Noxa inh | Mcl1 Bid PPI | 14-3-3 Bad inh | Bim-Mcl-1
CC1=C(C(=O)OCc2ccccc2)C(/C=C/c2ccccc2)NC(=S)N1 (stereo not drawn) | 0 | 10 | 6 | 54* | -8 | -5
COCC(=O)N1CCC(n2nnc3cc(C(F)(F)F)ccc32)CC1 | 20 | 21 | 1 | -11 | -9 | 2
O=C(CNc1ccc2ccccc2c1)N/N=C/C=C/c1cccc([N+](=O)[O-])c1 | 20 | 15 | 77* | 13 | 26 | -2
Cc1cccc2c1c1ccc3c(c1n2C)C(=O)C=CC3=O | -6 | 27 | 108* | 40 | 10 | /
Cc1nc(C)c(-c2ccn(C(=O)NC(C)C)n2)s1 | 7 | 19 | 20 | 3 | 1 | /
COc1cc(/C=C(\C#N)c2nc3ccccc3[nH]2)cc(OC)c1O | 23 | 21 | 72* | -23 | -2 | 5
O=C(CNCc1ccncc1)Nc1cc(S(=O)(=O)N2CCCCC2)ccc1Cl | -1 | 14 | 35 | 55* | 34 | -7
CCN(CC)S(=O)(=O)c1ccc(N2CCOCC2)c(NC(=O)c2c3c(nc4ccccc24)CCC3)c1 | 8 | 15 | 91* | 20 | -5 | -2
COc1ccc(NC(=S)N2CCC(C(=O)c3ccc(C)cc3)CC2)c(OC)c1 | 1 | 16 | 17 | -14 | -14 | 0
Cc1cc(C)n(C(=O)c2ccc(S(=O)(=O)N3CCOCC3)cc2)n1 | -2 | / | 14 | -4 | -3 | 4
CNC(=O)CN(C1CCCCC1)S(=O)(=O)c1ccc(OC)c(Cl)c1 | 0 | / | -9 | 98* | 24 | 0
Cc1ccc(C(c2nnnn2C2CCCCC2)N2CCc3ccccc32)cc1 (stereo not drawn) | 0 | 11 | 22 | -35 | -11 | 0
CC(NC(=O)C(=O)N/N=C\c1ccc([N+](=O)[O-])cc1)c1ccccc1 (stereo not drawn) | 18 | 14 | -6 | -27 | 0 | -5
Cc1ccc(NC(=O)CN2C(=O)S/C(=C\c3cccn3-c3cccc(C(=O)O)c3)C2=O)cc1C | 50* | 7 | 35 | -59 | -8 | 0
NC(=O)C1CCN(C(=O)CSc2nc3c(c(-c4ccccc4)n2)CCCC3)CC1 | 8 | / | 9 | -7 | -6 | 0
CCc1ccccc1NC(=O)Cn1nnc(-c2cccnc2)n1 | -1 | / | -11 | -29 | 25 | 0
COc1cccc(N2CCN(C3C4CC5CC(C4)CC3C5)CC2)c1 (stereo not drawn) | -15 | / | 20 | 13 | 88* | 2
O=[N+]([O-])c1ccccc1-c1ccc(/C=N/n2cnnc2)o1 | 2 | / | 18 | -31 | 3 | -2
Cc1cccc(C)c1NC(=O)CSc1nnc(-c2ccco2)c(-c2ccco2)n1 | 6 | / | 102* | 46 | 17 | 2
COc1cccc(NS(=O)(=O)c2ccc3c(c2)C2C=CCC2C(c2ccc(C(=O)O)cc2)N3)c1 (stereo not drawn) | 44 | 11 | 97* | 14 | -1 | 6
Cn1nnnc1SCC1=C(C(=O)O)N2C(=O)[C@@H](NC(=O)[C@H](O)c3ccccc3)[C@H]2SC1 | 27 | 26 | 51* | -57 | 70 | -4
CC1(C)C(c2cccs2)=[N+]([O-])C2(CCCCC/C2=N\O)N1O (stereo not drawn) | 9 | / | -8 | 57* | -1 | -1
O=C(CCCN1C(=O)/C(=C\c2cccs2)SC1=S)Nc1cccc(C(=O)O)c1 | 22 | 12 | 15 | -19 | 5 | 0
